Experimental findings from ChEMBL document CHEMBL5131563, “Accelerated Identification of Cell Active KRAS Inhibitory Macrocyclic Peptides using Mixture Libraries and Automated Ligand Identification System (ALIS) Technology” (J Med Chem, 2022) are described below.

pEC50, pIC50: −log10 of the molar value. *1 amine or outer side, *2 acyl side, *3 side chain or, on linkers, in order; H or OH if unused. Where a SMILES comes first, the peptide text is derived from it. Bridges are numbered along the chain shown (N, C = ends). [ ]: non-standard residue; d: D form. X1 = O=C([C@@H]1[C@H](c2ccccc2)CCN1[*:1])[*:2]; Pro(3R-Ph) = O=C(O)[C@H]1NCC[C@@H]1c1ccccc1; Ala(4-thiazolyl) = N[C@@H](Cc1cscn1)C(=O)O; Bip = N[C@@H](Cc1ccc(-c2ccccc2)cc1)C(=O)O; Dip = N[C@H](C(=O)O)C(c1ccccc1)c1ccccc1; Lys(N3) = [N-]=[N+]=NCCCC[C@H](N)C(=O)O; Ala(cPent) = N[C@@H](CC1CCCC1)C(=O)O; hPhe = N[C@@H](CCc1ccccc1)C(=O)O; Cha = N[C@@H](CC1CCCCC1)C(=O)O; hLeu = CC(C)CC[C@H](N)C(=O)O; Nle = CCCC[C@H](N)C(=O)O; Dab = NCC[C@H](N)C(=O)O; Nva = CCC[C@H](N)C(=O)O

Data set [1] in a line: Stability in human HeLa cell homogenate assessed as half life by LC-MS/MS analysis. The format is ADME, cell-based. The method, boiled down: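 HeLa cells suspended at 1 × 10^6 cells/mL, probe-sonicated on ice until homogeneous, stored frozen at –20 °C. Peptides incubated with homogenate (1 × 10^6 cells/mL equivalent); peptide loss over time quantified by LC-MS/MS to derive t1/2.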

Data set [2] has as its target T1, GTPase KRas (Homo sapiens, UniProt P01116, G12D). Put plainly: Inhibition of recombinant biotinylated KRAS G12D mutant (unknown origin) assessed as inhibition of SOS-catalyzed nucleotide exchange preincubated for 60 mins followed by addition of human SOS protein and unlabeled GTP and measured after 60 mins by TR-FRET analysis. Put shortly: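 Biotinylated KRAS G12D was treated in EDTA buffer (1 h, RT), then loaded at 90 nM with 900 nM Bodipy-GDP and 15 nM Tb-streptavidin in Mg2+ buffer, HEPES pH 7.5 (6 h, RT). It was used at 1.5 nM assay solution with a 10-point, 3-fold DMSO compound series for 60 min at RT. A solution of 120 nM human SOS plus GTP was added for 60 min. The read-out was TR-FRET at 520/495 nm, normalized to DMSO and saturating-inhibitor controls, with a 4-parameter fit.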

For data set [3], the target named is T1, GTPase KRas. Nature of the data set: Inhibition of KRAS in human ASPC1 cells harboring KRAS G12D mutant assessed as inhibition of ERK phosphorylation incubated for 2 hrs by AlphaScreen-based […] assay. Format: cell-based. The method, boiled down:
(§1)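 AsPC-1 cells (KRAS G12D) were seeded at 15 000 cells/well in phenol-red-free RPMI with 10% FBS and 25 mM HEPES, then incubated overnight at 37 °C and 5% CO2. Medium was switched to serum-free before dosing. Cells were given a dose–response titration for 2 or 18 h at 37 °C, washed and lysed with protease inhibitors. Phospho-ERK and total ERK were read by AlphaScreen SureFire multiplex, using the pERK/total ERK ratio. Curves were fit with a 4-parameter logistic.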

The target of data set [4] is T1, GTPase KRas. Put plainly: Inhibition of KRAS in human ASPC1 cells harboring KRAS G12D mutant assessed as inhibition of ERK phosphorylation incubated for 18 hrs by AlphaScreen-based […] assay. Format: cell-based. Put shortly:
as §1

The subject of data set [5] is HeLa. Nature of the data set: Cell permeability in human HeLa cells transfected with NanoLuc-HaloTag vector incubated for 4 hrs followed by treated with NanoBret618-azide ligand by NanoClick assay. The format is ADME, cell-based.
Data set [6] concerns HeLa. Put plainly: Cell permeability in human HeLa cells transfected with NanoLuc-HaloTag vector incubated for 18 hrs followed by treated with NanoBret618-azide ligand by NanoClick assay. The format is ADME, cell-based.

T1 sequence (P01116 whole entry G12D): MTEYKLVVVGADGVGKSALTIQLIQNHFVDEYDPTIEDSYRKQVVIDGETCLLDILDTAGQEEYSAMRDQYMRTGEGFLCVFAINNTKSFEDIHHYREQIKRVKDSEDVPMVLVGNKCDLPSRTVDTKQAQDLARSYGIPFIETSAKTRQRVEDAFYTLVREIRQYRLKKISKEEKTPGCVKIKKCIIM

Take `CC[C@H](C)[C@@H]1NC(=O)[C@H](Cc2ccc(-c3ccccc3)cc2)NC(=O)[C@H](CC(C)C)NC(=O)[C@@H]2[C@H](c3ccccc3)CCN2C(=O)[C@@H](NC(=O)[C@H](CCCNC(=N)N)NC(=O)[C@H](CCCNC(=N)N)NC(C)=O)CSSC[C@@H](C(=O)N[C@@H](CCCNC(=N)N)C(=O)N[C@@H](CCCNC(=N)N)C(N)=O)NC(=O)[C@H](C(C)C)NC(=O)[C@@H]2CCCN2C(=O)[C@H](CC(=O)O)NC(=O)[C@H](Cc2ccc(O)cc2)NC(=O)[C@H](CO)NC(=O)[C@H](C)NC1=O` (Ac-RRC[X1]L[Bip]IASYDPVCRR-NH2; disulfide 3-14): in data set [1], the half-life is greater than 372 min. Moreover, the negative logarithm of the IC50 (pIC50) is greater than 9.00 at GTPase KRas [2], 5.42 on GTPase KRas [3] and 5.41 at GTPase KRas [4].
The corresponding values for `CC[C@H](C)[C@@H]1NC(=O)[C@H](Cc2ccc(-c3ccccc3)cc2)NC(=O)[C@H](CC(C)C)NC(=O)[C@@H]2[C@@H](c3ccccc3)CCN2CC(=O)[C@@H](NC(=O)[C@H](CCCNC(=N)N)NC(=O)[C@H](CCCNC(=N)N)NC(C)=O)CSSC[C@@H](C(=O)N[C@@H](CCCNC(=N)N)C(=O)N[C@@H](CCCNC(=N)N)C(N)=O)NC(=O)[C@H](C(C)C)NC(=O)[C@@H]2CCCN2C(=O)[C@H](CC(=O)O)NC(=O)[C@H](Cc2ccc(O)cc2)NC(=O)[C@H](CO)NC1=O` are greater than 372 min, greater than 9.00, 5.48 and 4.48.
Consider `CC[C@H](C)[C@@H]1NC(=O)[C@H](Cc2ccc(-c3ccccc3)cc2)NC(=O)[C@H](CC(C)C)NC(=O)[C@@H]2[C@H](c3ccccc3)CCN2C(=O)[C@@H](NC(=O)[C@H](CCCNC(=N)N)NC(=O)[C@H](CCCNC(=N)N)NC(=O)[C@H](CCCCN=[N+]=[N-])NC(C)=O)CSSC[C@@H](C(=O)N[C@@H](CCCNC(=N)N)C(=O)N[C@@H](CCCNC(=N)N)C(N)=O)NC(=O)[C@H](C(C)C)NC(=O)[C@@H]2CCCN2C(=O)[C@H](CC(=O)O)NC(=O)[C@H](Cc2ccc(O)cc2)NC(=O)[C@H](CO)NC1=O`, for which the half-life in data set [1] is greater than 372 min. The values for the pIC50 at GTPase KRas [2], on GTPase KRas [3] and at GTPase KRas [4] were greater than 9.00, 5.57 and 4.72, respectively. For the same compound, the figures for the pEC50 with HeLa [5] and with HeLa [6] were 5.14 and 6.70, respectively.
For `CC[C@H](C)[C@@H]1NC(=O)[C@H](Cc2ccc(O)cc2)NC(=O)[C@H](CC(C)C)NC(=O)[C@@H]2CCCN2C(=O)[C@@H](NC(=O)[C@H](CCCNC(=N)N)NC(=O)[C@H](CCCNC(=N)N)NC(C)=O)CSSC[C@@H](C(=O)N[C@@H](CCCNC(=N)N)C(=O)N[C@@H](CCCNC(=N)N)C(N)=O)NC(=O)[C@H](C(C)C)NC(=O)[C@@H]2CCCN2C(=O)[C@H](CC(=O)O)NC(=O)[C@H](C(c2ccccc2)c2ccccc2)NC(=O)[C@H](CCN)NC1=O` (Ac-RRCPLYI[Dab][Dip]DPVCRR-NH2; disulfide 3-13), in data set [1], the half-life amounted to 34 min. Besides, the pIC50 on GTPase KRas [2] is less than 4.95.
Consider `CC(=O)N[C@@H](CCCCN=[N+]=[N-])C(=O)N[C@@H](CCCNC(=N)N)C(=O)N[C@@H](CCCNC(=N)N)C(=O)N[C@H]1CSSC[C@@H](C(=O)N[C@@H](CCCNC(=N)N)C(=O)N[C@@H](CCCNC(=N)N)C(N)=O)NC(=O)[C@H](C(C)C)NC(=O)[C@@H]2CCCN2C(=O)[C@H](CC(=O)O)NC(=O)[C@H](Cc2ccc(O)cc2)NC(=O)[C@H](CO)NC(=O)[C@H](C)NC(=O)[C@H](Cc2ccc(-c3ccccc3)cc2)NC(=O)[C@H](CC(C)C)NC(=O)[C@@H]2[C@@H](c3ccccc3)CCN2C1=O` (Ac-[Lys(N3)]RRC[Pro(3R-Ph)]L[Bip]ASYDPVCRR-NH2; disulfide 4-14), for which the half-life in data set [1] is greater than 372 min. Besides, the pIC50 on GTPase KRas [2] was greater than 9.00; on GTPase KRas [3], 5.21; on GTPase KRas [4], 5.17. Further, the pEC50 with HeLa [5] is 5.83; in the data set with HeLa [6], 6.83.
Take `CC(=O)N[C@@H](CCCNC(=N)N)C(=O)N[C@@H](CCCNC(=N)N)C(=O)N[C@H]1CSSC[C@@H](C(=O)N[C@@H](CCCNC(=N)N)C(=O)N[C@@H](CCCNC(=N)N)C(N)=O)NC(=O)[C@H](C(C)C)NC(=O)[C@@H]2CCCN2C(=O)[C@H](CC(=O)O)NC(=O)[C@H](Cc2ccc(O)cc2)NC(=O)[C@H](CO)NC(=O)[C@H](CCC(C)C)NC(=O)[C@H](CCc2ccccc2)NC(=O)[C@H](CC(C)C)NC(=O)[C@@H]2CCCN2C1=O` (Ac-RRCPL[hPhe][hLeu]SYDPVCRR-NH2; disulfide 3-13): the half-life in data set [1] was 14 min. In addition, the pIC50 at GTPase KRas [2] is less than 4.95.
The like results for `CCC[C@@H]1NC(=O)[C@H](Cc2ccc(O)cc2)NC(=O)[C@H](CC(C)C)NC(=O)[C@@H]2CCCN2C(=O)[C@@H](NC(=O)[C@H](CCCNC(=N)N)NC(=O)[C@H](CCCNC(=N)N)NC(C)=O)CSSC[C@@H](C(=O)N[C@@H](CCCNC(=N)N)C(=O)N[C@@H](CCCNC(=N)N)C(N)=O)NC(=O)[C@H](C(C)C)NC(=O)[C@@H]2CCCN2C(=O)[C@H](CC(=O)O)NC(=O)[C@H](Cc2ccc(O)cc2)NC(=O)[C@H](CO)NC1=O` (Ac-RRCPLY[Nva]SYDPVCRR-NH2; disulfide 3-13) were, in that order, 19 min and less than 4.95.
The like results for `CCCC[C@@H]1NC(=O)[C@H]([C@@H](C)CC)NC(=O)[C@H](Cc2ccc(O)cc2)NC(=O)[C@H](CC(C)C)NC(=O)[C@@H]2CCCN2C(=O)[C@@H](NC(=O)[C@H](CCCNC(=N)N)NC(=O)[C@H](CCCNC(=N)N)NC(C)=O)CSSC[C@@H](C(=O)N[C@@H](CCCNC(=N)N)C(=O)N[C@@H](CCCNC(=N)N)C(N)=O)NC(=O)[C@H](C(C)C)NC(=O)[C@@H]2CCCN2C(=O)[C@H](CC(=O)O)NC(=O)[C@H](CC2CCCCC2)NC1=O` (Ac-RRCPLYI[Nle][Cha]DPVCRR-NH2; disulfide 3-13) were, in that order, 26 min and less than 4.95.
The corresponding values for `CC[C@H](C)[C@@H]1NC(=O)[C@H](Cc2ccc(O)cc2)NC(=O)[C@H](CC(C)C)NC(=O)[C@@H]2CCCN2C(=O)[C@@H](NC(=O)[C@H](CCCNC(=N)N)NC(=O)[C@H](CCCNC(=N)N)NC(C)=O)CSSC[C@@H](C(=O)N[C@@H](CCCNC(=N)N)C(=O)N[C@@H](CCCNC(=N)N)C(N)=O)NC(=O)[C@H](C(C)C)NC(=O)[C@@H]2CCCN2C(=O)[C@H](CC(=O)O)NC(=O)[C@H](CC2CCCCC2)NC(=O)[C@H](CO)NC1=O` are 15 min and 5.83.
As for `CC[C@H](C)[C@@H]1NC(=O)[C@H](Cc2ccc(O)cc2)NC(=O)[C@H](CC(C)C)NC(=O)[C@@H]2CCCN2C(=O)[C@@H](NC(=O)[C@H](CCCNC(=N)N)NC(=O)[C@H](CCCNC(=N)N)NC(C)=O)CSSC[C@@H](C(=O)N[C@@H](CCCNC(=N)N)C(=O)N[C@@H](CCCNC(=N)N)C(N)=O)NC(=O)[C@H](C(C)C)NC(=O)[C@@H]2CCCN2C(=O)[C@H](CC(=O)O)NC(=O)[C@H](Cc2ccc(O)cc2)NC(=O)[C@H](Cc2cscn2)NC1=O` (Ac-RRCPLYI[Ala(4-thiazolyl)]YDPVCRR-NH2; disulfide 3-13), in data set [1], the half-life was determined as 22 min. At GTPase KRas [2], the pIC50 is 5.64.
The like results for `CC(=O)N[C@@H](CCCNC(=N)N)C(=O)N[C@@H](CCCNC(=N)N)C(=O)N[C@H]1CSSC[C@@H](C(=O)N[C@@H](CCCNC(=N)N)C(=O)N[C@@H](CCCNC(=N)N)C(N)=O)NC(=O)[C@H](C(C)C)NC(=O)[C@@H]2CCCN2C(=O)[C@H](CC(=O)O)NC(=O)[C@H](Cc2ccc(O)cc2)NC(=O)[C@H](CO)NC(=O)[C@H](CC2CCCC2)NC(=O)[C@H](Cc2ccc(O)cc2)NC(=O)[C@H](CC(C)C)NC(=O)[C@@H]2CCCN2C1=O` (Ac-RRCPLY[Ala(cPent)]SYDPVCRR-NH2; disulfide 3-13) were, in that order, 23 min and less than 4.95.
